Experimental data published in PMC9614283 (Journal of medicinal chemistry, 2017).
Each block holds one molecule with its values, some of them ahead of it.

Tests used:
[1] = tested on: cGMP levels in the hippocampus of mice; assay: Hippocampal cGMP levels after foot shock; type: in vivo; conditions: WT mice, 3 mg/kg ip, 180 s after foot shock; not significant (p = 0.097)
In short: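 Male and female C57Bl6 mice, 2-3 months old (20-25 g), received 3 mg/kg i.p. in 2% DMSO & 2% Tween, or vehicle alone. Foot shock was given 30 min later. Mice were killed by cervical dislocation and decapitation 10 s, 1 min or 3 min after shock. Hippocampi were snap-frozen. cGMP was measured by enzyme immunoassay in duplicate and normalised to BCA protein. n=3 per group; t-test/2-way ANOVA.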

[2] = tested on: hippocampal long-term potentiation (LTP); assay: Hippocampal slice LTP electrophysiology, acute bath perfusion; type: cell-based, mice; conditions: 50 nM bath perfusion
human recombinant PDE5A1 = human recombinant PDE5A1 (Homo sapiens, UniProt O76074); assay: PDE5 fluorescent; type: biochemical
In short: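 Reactions ran 60 min at room temperature with 0.1-0.45 ng PDE5, 100 nM FAM-cGMP or FAM-cAMP substrate and test compound. Binding agent was then added for 60 min at room temperature, and fluorescence was read at ex 485/em 528 nm and converted to polarisation. Each concentration was run in duplicate. Activity was normalised between no compound (100%) and no enzyme and no compound (0%). IC50 came from sigmoidal non-linear regression; values are average ± S.E.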

PDE6C [3] = molecular target: T1, PDE6C (Homo sapiens, UniProt P51160); assay: PDE6 fluorescent; type: biochemical; conditions: PDE6C vs PDE5A1
T1 sequence (P51160 whole entry): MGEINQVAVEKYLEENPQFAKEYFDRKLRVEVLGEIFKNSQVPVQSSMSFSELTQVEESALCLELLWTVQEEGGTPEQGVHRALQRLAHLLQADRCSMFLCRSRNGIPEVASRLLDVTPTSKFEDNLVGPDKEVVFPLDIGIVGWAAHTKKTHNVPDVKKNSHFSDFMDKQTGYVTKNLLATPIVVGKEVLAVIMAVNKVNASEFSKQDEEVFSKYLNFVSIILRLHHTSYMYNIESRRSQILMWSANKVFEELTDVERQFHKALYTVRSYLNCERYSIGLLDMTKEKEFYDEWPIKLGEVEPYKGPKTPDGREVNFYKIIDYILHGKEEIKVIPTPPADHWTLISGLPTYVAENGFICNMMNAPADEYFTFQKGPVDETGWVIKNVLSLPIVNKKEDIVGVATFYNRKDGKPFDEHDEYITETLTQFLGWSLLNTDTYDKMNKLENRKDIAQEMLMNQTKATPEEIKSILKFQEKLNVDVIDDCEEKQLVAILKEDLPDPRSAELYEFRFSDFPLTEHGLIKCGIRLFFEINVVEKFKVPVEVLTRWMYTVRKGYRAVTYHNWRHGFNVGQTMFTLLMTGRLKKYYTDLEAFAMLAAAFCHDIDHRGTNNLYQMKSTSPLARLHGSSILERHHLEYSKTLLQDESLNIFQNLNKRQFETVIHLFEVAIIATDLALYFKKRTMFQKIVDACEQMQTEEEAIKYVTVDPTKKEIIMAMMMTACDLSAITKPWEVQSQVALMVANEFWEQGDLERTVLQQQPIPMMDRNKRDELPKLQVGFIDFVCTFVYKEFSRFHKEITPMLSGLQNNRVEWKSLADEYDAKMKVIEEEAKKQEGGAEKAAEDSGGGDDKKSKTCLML

PDE6C [4] = molecular target: T1, PDE6C; conditions: read-out: PDE6C IC50; recombinant human enzyme; cited from earlier work
[5] = tested on: cGMP levels in the hippocampus of mice; conditions: dosed at 3 mg/kg; cited from earlier work
AD mouse models = conditions: pharmacological treatment of two different AD mouse models; cited from earlier work

Compound: COc1ccc(CNc2c3c(nc4ccc(C#N)cc24)CCN(C(C)=O)C3)cc1Cl [compound 6c, 2-Acetyl-10-[(3-chloro-4-methoxybenzyl)amino]-1,2,3,4-tetrahydrobenzo[b][1,6]naphthyridine-8-carbonitrile]
increase of hippocampal cGMP levels [1]: slight increase
effect on LTP in WT slices [2]: did not have any effect

IC50 (human recombinant PDE5A1): 110 ± 3.3 nM
Compound: COc1ccc(CNc2c3c(nc4ccccc24)CCN(C(C)=O)C3)cc1Cl [17a, 1-(10-((3-Chloro-4-methoxybenzyl)amino)-3,4-dihydrobenzo[b][1,6]naphthyridin-2(1H)-yl)ethan-1-one]

selectivity for PDE5 versus PDE6 (PDE6C [3]): ~ 100 fold
Compound: CCN1Cc2nc3ccc(C#N)cc3c(NCc3ccc(OC)c(Cl)c3)c2C1=O [compound 24a, 9-((3-Chloro-4-methoxybenzyl)amino)-2-ethyl-1-oxo-2,3-dihydro-1H-pyrrolo[3,4-b]quinoline-7-carbonitrile]

Compound: COc1ccc(CNc2c(CO)cnc3c(C4CC4)cc(C#N)cc23)cc1Cl [compound 1]
IC50 (PDE6C [4]): 339 nM
cGMP in the hippocampus of mice [5]: elevation
learning and memory (AD mouse models): rescues learning and memory
